31 compounds from ChEMBL document CHEMBL4834402, “Discovery of TAK-981, a First-in-Class Inhibitor of SUMO-Activating Enzyme for the Treatment of Cancer” (J Med Chem, 2021) can be followed below.

Test [1] deals with T1, SUMO-activating enzyme (Homo sapiens, UniProt Q9UBT2). The test can be described thus: Inhibition of recombinant SAE (unknown origin) assessed as reduction in transfer of SUMO1 to UBC9 using SUMO1 as a substrate in presence of ATP at Km concentration by HTRF assay. It counts as protein-complex assay. A digest of the protocol:
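HTRF transthiolation assay measuring transfer of SUMO1 to UBC9, the E2 for SAE.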
(TR-FRET usually uses a lanthanide donor and a delayed reading to cut background.)

A short description of test [2]: Inhibition of recombinant UAE (unknown origin) in presence of ATP at Km concentration by HTRF assay. Also noted: species or system Homo sapiens.
Another test deals with T2, NEDD8 activating enzyme (Homo sapiens, UniProt Q8TBC4).
T2 sequence (Q8TBC4 whole entry): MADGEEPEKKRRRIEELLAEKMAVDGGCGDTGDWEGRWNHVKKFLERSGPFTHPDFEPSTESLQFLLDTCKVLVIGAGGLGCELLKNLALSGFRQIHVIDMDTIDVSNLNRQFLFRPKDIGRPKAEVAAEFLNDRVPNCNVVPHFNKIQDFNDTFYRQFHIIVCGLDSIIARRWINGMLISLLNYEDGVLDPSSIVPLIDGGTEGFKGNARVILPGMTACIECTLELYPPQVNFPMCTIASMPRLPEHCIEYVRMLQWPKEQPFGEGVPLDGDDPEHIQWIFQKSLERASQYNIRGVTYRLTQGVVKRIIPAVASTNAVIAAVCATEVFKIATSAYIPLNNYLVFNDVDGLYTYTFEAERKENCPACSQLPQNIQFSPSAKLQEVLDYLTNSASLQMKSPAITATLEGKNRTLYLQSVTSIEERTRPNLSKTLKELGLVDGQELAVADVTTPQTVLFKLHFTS
T2 sequence (Q13564 whole entry): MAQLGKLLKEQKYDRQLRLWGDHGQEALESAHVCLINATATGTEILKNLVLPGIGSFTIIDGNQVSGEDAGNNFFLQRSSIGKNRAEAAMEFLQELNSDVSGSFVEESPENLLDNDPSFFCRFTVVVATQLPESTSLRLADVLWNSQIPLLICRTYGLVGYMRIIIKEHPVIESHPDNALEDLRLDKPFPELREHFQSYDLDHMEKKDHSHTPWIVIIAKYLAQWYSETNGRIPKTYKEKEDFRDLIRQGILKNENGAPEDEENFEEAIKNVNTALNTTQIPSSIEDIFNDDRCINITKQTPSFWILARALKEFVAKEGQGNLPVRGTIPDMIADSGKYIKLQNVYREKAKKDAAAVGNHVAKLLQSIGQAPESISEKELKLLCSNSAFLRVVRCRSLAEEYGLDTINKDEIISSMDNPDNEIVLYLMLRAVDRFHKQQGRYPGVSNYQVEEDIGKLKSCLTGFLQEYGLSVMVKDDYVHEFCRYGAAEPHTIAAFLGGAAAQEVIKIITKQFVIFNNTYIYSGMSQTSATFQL
In words: Inhibition of recombinant NAE (unknown origin) in presence of ATP at Km concentration by HTRF assay. The format is protein-complex assay.

The target in test [3] is T1, SUMO-activating enzyme. The test can be described thus: Inhibition of SAE in human HCT116 cells assessed as reduction in redistribution of SUMO2/3 proteins from nucleus to cytosol incubated for 4 hrs by immunofluorescence assay. It counts as cell-based, HCT-116. A digest of the protocol:
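HCT-116 cells exposed to compound across a concentration range for 4 h, then stained with anti-SUMO2/3 monoclonal antibody. Automated imaging scored the nuclear (inner) to cytoplasmic (outer) SUMO2/3 ratio. IC50 taken from the dose response.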

Molecules are shown by their SMILES. Some results are limits rather than exact numbers.

T1 sequence (Q9UBE0 whole entry): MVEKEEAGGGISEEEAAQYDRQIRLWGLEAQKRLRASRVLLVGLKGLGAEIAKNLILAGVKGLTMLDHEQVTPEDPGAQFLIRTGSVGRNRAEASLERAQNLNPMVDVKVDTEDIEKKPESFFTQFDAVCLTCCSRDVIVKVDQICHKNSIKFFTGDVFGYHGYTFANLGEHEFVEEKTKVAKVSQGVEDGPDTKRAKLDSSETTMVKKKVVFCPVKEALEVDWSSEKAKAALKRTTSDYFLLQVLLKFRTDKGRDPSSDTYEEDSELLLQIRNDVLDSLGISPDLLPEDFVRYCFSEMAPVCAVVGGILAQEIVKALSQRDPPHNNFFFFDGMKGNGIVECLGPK
T1 sequence (Q9UBT2 whole entry): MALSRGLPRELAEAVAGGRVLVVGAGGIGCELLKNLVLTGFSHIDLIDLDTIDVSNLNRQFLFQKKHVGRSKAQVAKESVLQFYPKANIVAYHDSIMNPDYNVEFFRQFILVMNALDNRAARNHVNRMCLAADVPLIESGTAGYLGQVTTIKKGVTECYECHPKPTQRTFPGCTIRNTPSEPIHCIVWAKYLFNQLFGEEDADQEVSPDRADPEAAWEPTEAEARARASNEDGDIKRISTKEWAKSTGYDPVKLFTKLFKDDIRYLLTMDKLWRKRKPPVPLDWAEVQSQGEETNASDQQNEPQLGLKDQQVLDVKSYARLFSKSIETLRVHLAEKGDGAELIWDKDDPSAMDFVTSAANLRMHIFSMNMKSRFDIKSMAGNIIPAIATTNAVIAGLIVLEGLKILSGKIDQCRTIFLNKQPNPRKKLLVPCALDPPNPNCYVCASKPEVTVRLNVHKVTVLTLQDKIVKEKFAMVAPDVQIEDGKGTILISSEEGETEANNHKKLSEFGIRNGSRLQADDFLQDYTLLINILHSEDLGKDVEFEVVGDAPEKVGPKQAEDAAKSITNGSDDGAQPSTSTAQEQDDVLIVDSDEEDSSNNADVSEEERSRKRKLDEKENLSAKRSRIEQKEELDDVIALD

In the case of `NS(=O)(=O)OC[C@H]1C[C@@H](Nc2ncncc2C(=O)c2ccn(Cc3ccccc3)c2)C[C@@H]1O`, the concentration for half-maximal inhibition (IC50) on SUMO-activating enzyme [1] was 1.7 nM; in test [2], greater than 1000 nM; on NEDD8 activating enzyme, 23 nM; at SUMO-activating enzyme [3] it was 30 nM.
For `NS(=O)(=O)OC[C@H]1C[C@@H](Nc2ncncc2C(=O)c2ccn(Cc3cccc(C(F)(F)F)c3)n2)C[C@@H]1O`, in that order: 1.1 nM, greater than 1000 nM, 695 nM and 39 nM.
For `N#Cc1sc(C(=O)c2cncnc2N[C@@H]2C[C@H](COS(N)(=O)=O)[C@@H](O)C2)cc1Cc1cccc(Cl)c1`, in that order: 19 nM, greater than 1000 nM, greater than 1000 nM and 6260 nM.
Take `NS(=O)(=O)OC[C@H]1C[C@@H](Nc2ncncc2C(=O)c2ccn(Cc3ccccc3)n2)[C@H](F)[C@@H]1O`: the IC50 is 3.8 nM on SUMO-activating enzyme [1], greater than 1000 nM in test [2], 334 nM on NEDD8 activating enzyme and 517 nM on SUMO-activating enzyme [3].
For `NS(=O)(=O)OC[C@H]1C[C@@H](Nc2ncncc2C(=O)c2ccn(Cc3ccccc3Cl)n2)C[C@@H]1O`, the half-inhibitory concentration (IC50) on SUMO-activating enzyme [1] was 3.2 nM; in test [2], greater than 1000 nM; at NEDD8 activating enzyme it was 215 nM; on SUMO-activating enzyme [3], 332 nM.
For `C#Cc1cccc(Cn2ccc(C(=O)c3cncnc3N[C@@H]3C[C@H](COS(N)(=O)=O)[C@@H](O)C3)n2)c1`, in that order: 1.1 nM, greater than 1000 nM, 304 nM and 22 nM.
For `NC(c1cccc(Cl)c1)c1csc(C(=O)c2cncnc2N[C@@H]2C[C@H](COS(N)(=O)=O)[C@@H](O)C2)c1` (stereo in doubt; 32), in that order: 1.5 nM, greater than 1000 nM, 328 nM and 1030 nM.
For `NS(=O)(=O)OC[C@H]1C[C@@H](Nc2ncncc2C(=O)c2cc(C3OCc4ccc(Cl)cc43)c(Cl)s2)C[C@@H]1O` (some centres not stated), in that order: 3 nM, greater than 1000 nM, greater than 1000 nM and 163 nM.
Regarding `NS(=O)(=O)OC[C@H]1C[C@@H](Nc2ncncc2C(=O)c2ccn(-c3ccccc3)n2)C[C@@H]1O`, the IC50 on SUMO-activating enzyme [1] was 67 nM; in test [2], 468 nM; on NEDD8 activating enzyme, 32 nM; at SUMO-activating enzyme [3] it was greater than 1000 nM.
For `NS(=O)(=O)OC[C@H]1C[C@@H](Nc2ncncc2C(=O)c2ccn(Cc3ccccc3)n2)C(F)(F)[C@@H]1O`, in that order: 3.9 nM, greater than 1000 nM, greater than 1000 nM and 249 nM.
Take `NS(=O)(=O)OC[C@H]1C[C@@H](Nc2ncncc2C(=O)c2ccn(Cc3ccc(Cl)cc3)n2)C[C@@H]1O`: the IC50 was 5.1 nM at SUMO-activating enzyme [1], greater than 1000 nM in test [2], greater than 1000 nM at NEDD8 activating enzyme and 1880 nM on SUMO-activating enzyme [3].
For `NS(=O)(=O)OC[C@H]1C[C@@H](Nc2ncncc2C(=O)c2ccn(Cc3cccc(Cl)n3)n2)C[C@@H]1O`, the IC50 at SUMO-activating enzyme [1] is 1 nM; in test [2], greater than 1000 nM; on NEDD8 activating enzyme, 478 nM; on SUMO-activating enzyme [3], 66 nM.
For `NS(=O)(=O)OC[C@H]1C[C@@H](Nc2ncncc2C(=O)c2csc(Cc3cccc(Br)c3)c2)C[C@@H]1O`, in that order: 18 nM, greater than 1000 nM, 523 nM and 4930 nM.
For `CN1CCc2ccc(Cl)cc2C1c1csc(C(=O)c2cncnc2N[C@@H]2C[C@H](COS(N)(=O)=O)[C@@H](O)C2)c1` (some centres not stated), in that order: 2.5 nM, greater than 1000 nM, greater than 1000 nM and 638 nM.
The corresponding values for `CNC(c1cccc(Cl)c1)c1csc(C(=O)c2cncnc2N[C@@H]2C[C@H](COS(N)(=O)=O)[C@@H](O)C2)c1` (some centres not stated) are 3.7 nM, greater than 1000 nM, 956 nM and 436 nM.
Take `CN(C)C(c1cccc(Cl)c1)c1csc(C(=O)c2cncnc2N[C@@H]2C[C@H](COS(N)(=O)=O)[C@@H](O)C2)c1` (some centres not stated): the IC50 was 25 nM at SUMO-activating enzyme [1], greater than 1000 nM in test [2], greater than 1000 nM at NEDD8 activating enzyme and 4170 nM at SUMO-activating enzyme [3].
Regarding `NS(=O)(=O)OC[C@H]1C[C@@H](Nc2ncncc2C(=O)c2ccn(Cc3cccc(Br)c3)c2)C[C@@H]1O`, the IC50 was 0.6 nM at SUMO-activating enzyme [1], greater than 1000 nM in test [2], 10 nM on NEDD8 activating enzyme and 14 nM at SUMO-activating enzyme [3].
For `NS(=O)(=O)OC[C@H]1C[C@@H](Nc2ncncc2C(=O)c2ccn(Cc3ccc(Cl)o3)n2)C[C@@H]1O`, in that order: 1.1 nM, greater than 1000 nM, 435 nM and 33 nM.
The corresponding values for `NS(=O)(=O)OC[C@H]1C[C@@H](Nc2ncncc2C(=O)c2ccn(CC3CCCCC3)n2)C[C@@H]1O` are 8.2 nM, greater than 1000 nM, 276 nM and 1610 nM.
Turning to `Cc1sc(C(=O)c2cncnc2N[C@@H]2C[C@H](COS(N)(=O)=O)[C@@H](O)C2)cc1C1OCCc2ccc(Cl)cc21` (stereo in doubt; 47), the IC50 on SUMO-activating enzyme [1] amounted to 11 nM; on NEDD8 activating enzyme, 87 nM; at SUMO-activating enzyme [3] it was 3880 nM.
`NS(=O)(=O)OC[C@H]1C[C@@H](Nc2ncncc2C(=O)c2ccn(Cc3cccc(Cl)c3)n2)C[C@@H]1O`: the IC50 at SUMO-activating enzyme [1] was 0.7 nM; in test [2], greater than 1000 nM; at NEDD8 activating enzyme, 242 nM; on SUMO-activating enzyme [3] it was 20 nM.
The corresponding values for `NS(=O)(=O)OC[C@H]1C[C@@H](Nc2ncncc2C(=O)c2ccn(Cc3ccccc3)n2)[C@@H](O)[C@@H]1O` are 27 nM, greater than 1000 nM, 748 nM and 1530 nM.
For `Cc1sc(C(=O)c2cncnc2N[C@@H]2C[C@H](COS(N)(=O)=O)[C@@H](O)C2)cc1[C@H]1NCCc2ccc(Cl)cc21`, in that order: 30 nM, greater than 1000 nM, 554 nM and 399 nM.
Turning to `Cc1cccc(Cn2ccc(C(=O)c3cncnc3N[C@@H]3C[C@H](COS(N)(=O)=O)[C@@H](O)C3)n2)c1`, the IC50 on SUMO-activating enzyme [1] is 1.7 nM; in test [2] it was greater than 1000 nM; at NEDD8 activating enzyme it was 308 nM; on SUMO-activating enzyme [3], 29 nM.
`NS(=O)(=O)OC[C@H]1C[C@@H](Nc2ncncc2C(=O)c2ccn(Cc3cccc(F)c3)n2)C[C@@H]1O`: the IC50 at SUMO-activating enzyme [1] is 2.9 nM; in test [2], greater than 1000 nM; on NEDD8 activating enzyme it was 357 nM; on SUMO-activating enzyme [3], 515 nM.
Regarding `NS(=O)(=O)OC[C@H]1C[C@@H](Nc2ncncc2C(=O)c2cc(Cc3cccc(Br)c3)cs2)C[C@@H]1O`, the IC50 in test [2] is greater than 1000 nM; on NEDD8 activating enzyme it was 91 nM.
As for `NS(=O)(=O)OC[C@@H]1C[C@@H](Nc2ncncc2C(=O)c2ccn(Cc3ccccc3)n2)C[C@@H]1O`, the IC50 on SUMO-activating enzyme [1] is 22 nM; in test [2] it was greater than 1000 nM; on NEDD8 activating enzyme, 806 nM; on SUMO-activating enzyme [3] it was greater than 1000 nM.
With `NS(=O)(=O)OC[C@H]1C[C@@H](Nc2ncncc2C(=O)c2ccn(Cc3ccc(Cl)s3)n2)C[C@@H]1O`, the IC50 at SUMO-activating enzyme [1] was 2 nM; in test [2] it was greater than 1000 nM; on NEDD8 activating enzyme, 353 nM; at SUMO-activating enzyme [3], 228 nM.
The corresponding values for `NS(=O)(=O)OC[C@H]1C[C@@H](Nc2ncncc2C(=O)c2cc(C3NCc4ccc(Cl)cc43)cs2)C[C@@H]1O` (some centres not stated) are 1.6 nM, greater than 1000 nM, greater than 1000 nM and 312 nM.
`NS(=O)(=O)OC[C@H]1C[C@@H](Nc2ncncc2C(=O)c2cc(Cc3cccc(Cl)c3)cs2)C[C@@H]1O`: the values for the IC50 (in test [2]; on NEDD8 activating enzyme) were greater than 1000 nM and 64 nM, respectively.
For `NS(=O)(=O)OC[C@H]1C[C@@H](Nc2ncncc2C(=O)c2ccc(Cc3cccc(Br)c3)o2)C[C@@H]1O`, in that order: greater than 1000 nM and 267 nM.

What is called IC50 is the point on the concentration scale where inhibition reaches its midpoint.
